Measured values: ChEMBL document CHEMBL1125135, “Synthesis and central nervous system actions of thyrotropin-releasing hormone analogues containing a dihydroorotic acid moiety” (J Med Chem, 1990)
Activity calls are given as the source filed them. No cut-off for these calls is given here.

Columns and labels:
[1] = test system: Mus musculus; test: (§1) Effect on reserpine-induced hypothermia (antagonist activity) in mice by intraperitoneal (ip) administration relative to TRH; assay type: functional, organism-based
Outline: (§2)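 Mouse CNS tests followed methods from the authors' earlier paper. The potency ratio versus TRH comes from dose-response data for the test compound and TRH using the parallel line assay method.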

[2] = test system: Mus musculus; test: Effect on pentobarbitol anesthesia (antagonist activity) in mice by intravenous (iv) administration relative to TRHC; Not active; assay type: functional, organism-based; outline: as §2
[3] = test system: Mus musculus; test: Toxicity and mortality indicates the number of dead animals / number of animals used at dose of 500 mg/kg by administering intravenously (iv) in 3 mice.; assay type: organism-based; design: dose 500 mg/kg, route intravenous; conditions: in vivo
Outline: (§3)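 Acute toxicity in male Std/ddY mice (26-28 g), three to 10 per group. Compound dissolved in physiological saline and given as a single iv dose of 500 mg/kg. Animals observed for 1 week at 23-24 °C. Mortality recorded as dead/used.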

[4] = test system: Mus musculus; test: Evaluated for the effect on spontaneous locomotor activity in mice by intraperitoneal (ip) administration relative to TRHV; Not active
[5] = test system: Mus musculus; test: (§4) Effect on pentobarbitol anesthesia (antagonist activity) in mice by intravenous (iv) administration relative to TRH; assay type: functional, organism-based; outline: as §2
[6] = test system: Mus musculus; test: Evaluated for the effect on spontaneous locomotor activity in mice by intraperitoneal (ip) administration relative to TRH
[7] = test system: Mus musculus; test: as §1; assay type: functional
Outline: (§5)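 Mouse CNS assay run by the method of an earlier report. Potency ratio to TRH derived from dose-response data by parallel line assay.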

[8] = test system: Mus musculus; test: Evaluated for the effect on spontaneous locomotor activity in mice by intraperitoneal (ip) administration relative to TRH; remark: listed apart in the source
[9] = test system: Mus musculus; test: as §4; assay type: functional; outline: as §5
[10] = test system: Rattus norvegicus; test: The thyrotropin (TSH) releasing activity was measured as serum TSH at 0.03125 ug/rat dose (i.v.); assay type: functional, organism-based
Outline: (§6)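 TSH release test in rats run as in the authors' earlier paper. Peptide given iv as μg/rat doses, 4–7 rats per group with a control group. Serum TSH reported in μg/100 mL as mean ± SE. Potency ratio versus TRH from parallel-line analysis of dose-response curves. Groups compared with control by two-tailed Student's t test.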

[11] = Evaluated for the potency ratio from the dose-response curve of TRH and compound by the parallel line assay method.; assay type: functional; outline: as §6
[12] = test system: Rattus norvegicus; test: The thyrotropin (TSH) releasing activity was measured as serum TSH at 0.125 ug/rat dose (i.v.); assay type: functional, organism-based; outline: as §6
[13] = test system: Rattus norvegicus; test: The thyrotropin (TSH) releasing activity was measured as serum TSH at 0.5 ug/rat dose (i.v.); assay type: functional, organism-based; outline: as §6
[14] = test system: Mus musculus; test: Effect on reserpine-induced hypothermia (antagonist activity) in mice by intraperitoneal (ip) administration relative to TRH; Nonactive; assay type: functional; outline: as §5
[15] = test system: Mus musculus; test: Toxicity and mortality indicates the number of dead animals / number of animals used at the compound dose of 500 mg/kg by administering intravenously (iv) in mice.; assay type: organism-based; design: dose 500 mg/kg, route intravenous; conditions: in vivo; outline: as §3
[16] = test system: Mus musculus; test: Toxicity and mortality indicates the number of dead animals / number of animals used at the compound dose of 500 mg/kg by administering intravenously (iv) in 3 mice; assay type: functional; outline: as §3

Structure (SMILES)	Activity [1]	Mortality [3]	Activity [5]	Activity [6]	Activity [9]	other results
CN1C(=O)C[C@@H](C(=O)N[C@H](Cc2c[nH]cn2)C(=O)N2CCC[C@@H]2C(=O)OCc2ccccc2)NC1=O.Cl	inactive	3				Activity [2]: inactive; Activity [4]: inactive
NC(=O)[C@@H]1CCCN1C(=O)[C@H](Cc1c[nH]cn1)NC(=O)[C@@H]1CC(=O)N(CCF)C(=O)N1 [listing 1 of 2 here]		1				
CCCCCCCCCCCCCCCCCCN1C(=O)C[C@@H](C(=O)N[C@H](Cc2c[nH]cn2)C(=O)N2CCC[C@@H]2C(N)=O)NC1=O	inactive		inactive	inactive		
CN(C)C(=O)[C@H]1CCCN1C(=O)[C@@H](Cc1c[nH]cn1)NC(=O)[C@@H]1CC(=O)N(C)C(=O)N1	inactive	0	inactive	inactive		
NC(=O)[C@@H]1CCCN1C(=O)[C@H](Cc1c[nH]cn1)NC(=O)[C@@H]1CC(=O)N(CCF)C(=O)N1 [listing 2 of 2 here]					1.2	Activity [7]: 4.1; Activity [8]: 0.9
CC(C)N1C(=O)C[C@@H](C(=O)N[C@@H](Cc2c[nH]cn2)C(=O)N2CCC[C@H]2C(N)=O)NC1=O [listing 1 of 2 here]					1.9	Activity [7]: 11.5; Activity [8]: 5
NC(=O)[C@@H]1CCCN1C(=O)[C@H](Cc1c[nH]cn1)NC(=O)[C@@H]1CC(=O)N(Cc2ccccc2)C(=O)N1 [listing 1 of 2 here]					1.4	Activity [7]: 6.8; Activity [8]: 2.3
CN1C(=O)C[C@@H](C(=O)N[C@H](Cc2c[nH]cn2)C(=O)N2CCC[C@@H]2C(=O)O)NC1=O	inactive	0	inactive	inactive		
CCCCN1C(=O)CC(C(=O)N[C@@H](Cc2c[nH]cn2)C(=O)N2CCC[C@H]2C(N)=O)N(C)C1=O (stereo partly drawn)	inactive	0	inactive	inactive		
CCCN1C(=O)C[C@@H](C(=O)N[C@@H](Cc2c[nH]cn2)C(=O)N2CCC[C@H]2C(N)=O)NC1=O [listing 1 of 2 here]						Activity [8]: 0.7
NC(=O)[C@@H]1CCCN1C(=O)[C@H](Cc1c[nH]cn1)NC(=O)C1=NC(=O)NC(=O)C1		0			1.3	Activity [7]: 5.5; Activity [8]: 3.1
NC(=O)[C@@H]1CCCN1C(=O)[C@H](Cc1c[nH]cn1)NC(=O)[C@@H]1CCC(=O)N1						Serum TSH [10]: 59.1 µg 100ml-1; Ratio [11]: 1; Serum TSH [12]: 115 µg 100ml-1; Serum TSH [13]: 351 µg 100ml-1
CN1C(=O)C[C@@H](C(=O)N[C@@H](Cc2c[nH]cn2)C(=O)N2CCC[C@H]2C(N)=O)N(C)C1=O [listing 1 of 2 here]					1.2	Activity [7]: 0.5; Activity [8]: 0.4
CNC(=O)[C@H]1CCCN1C(=O)[C@@H](Cc1c[nH]cn1)NC(=O)[C@@H]1CC(=O)N(C)C(=O)N1		0			0.6	Activity [14]: 0.9; Activity [8]: 0.4
Cn1c(=O)cc(C(=O)N[C@@H](Cc2c[nH]cn2)C(=O)N2CCC[C@@H]2C(N)=O)[nH]c1=O	inactive	0		inactive	0.4	
CN1C(=O)C[C@@H](C(=O)N[C@@H](Cc2c[nH]cn2)C(=O)N2CCC[C@H]2C(N)=O)N(C)C1=O [listing 2 of 2 here]		0				
COC(=O)[C@@H](Cc1c[nH]cn1)NC(=O)[C@@H]1CC(=O)N(C)C(=O)N1	inactive	0	inactive	inactive		
C=CCN1C(=O)C[C@@H](C(=O)N[C@@H](Cc2c[nH]cn2)C(=O)N2CCC[C@H]2C(N)=O)NC1=O [listing 1 of 2 here]					4.4	Activity [7]: 4.7; Activity [8]: 5.7
CN1C(=O)C[C@@H](C(=O)N[C@H](Cc2c[nH]cn2)C(=O)N2CCC[C@H]2C(N)=O)NC1=O	inactive	0	inactive	inactive		
CN1C(=O)NC(=O)C[C@H]1C(=O)N[C@@H](Cc1c[nH]cn1)C(=O)N1CCC[C@H]1C(N)=O		0				
CCCN1C(=O)C[C@@H](C(=O)N[C@@H](Cc2c[nH]cn2)C(=O)N2CCC[C@H]2C(N)=O)NC1=O [listing 2 of 2 here]		0				

Structure (SMILES)	Activity [1]	Mortality [3]	Activity [5]	Activity [6]	Activity [9]	other results
NC(=O)[C@@H]1CCCN1C(=O)[C@H](Cc1c[nH]cn1)NC(=O)C1CC(=O)N(CCOCc2ccccc2)C(=O)N1 (mixture of isomers)		0		inactive	0.4	Activity [7]: 1.1
NCCN1C(=O)CC(C(=O)N[C@@H](Cc2c[nH]cn2)C(=O)N2CCC[C@H]2C(N)=O)NC1=O (mixture of isomers)	inactive	0	inactive	inactive		
CCCCCN1C(=O)C[C@@H](C(=O)N[C@@H](Cc2c[nH]cn2)C(=O)N2CCC[C@H]2C(N)=O)NC1=O [listing 1 of 2 here]					0.4	
C=CCN1C(=O)C[C@@H](C(=O)N[C@@H](Cc2c[nH]cn2)C(=O)N2CCC[C@H]2C(N)=O)NC1=O [listing 2 of 2 here]		1				
NC(=O)[C@@H]1CCCN1C(=O)[C@H](Cc1c[nH]cn1)NC(=O)C1CC(=O)N(CCO)C(=O)N1 (mixture of isomers)	inactive	0	inactive	inactive		
CCCCCN1C(=O)C[C@@H](C(=O)N[C@H](Cc2c[nH]cn2)C(=O)N2CCC[C@@H]2C(N)=O)NC1=O	inactive			inactive		
CC(=O)O.CCCCCCCCCCCCCCCCCCN1C(=O)C[C@@H](C(=O)N[C@@H](Cc2c[nH]cn2)C(=O)N2CCC[C@H]2C(N)=O)NC1=O						Mortality [15]: 1
CN1C(=O)N(Cc2ccccc2)C(=O)CC1C(=O)N[C@@H](Cc1c[nH]cn1)C(=O)N1CCC[C@H]1C(N)=O (mixture of isomers)	inactive	0	inactive	inactive		
CCCCCN1C(=O)C[C@@H](C(=O)N[C@@H](Cc2c[nH]cn2)C(=O)N2CCC[C@H]2C(N)=O)NC1=O [listing 2 of 2 here]		2				
CCCCN1C(=O)C[C@@H](C(=O)N[C@@H](Cc2c[nH]cn2)C(=O)N2CCC[C@H]2C(N)=O)NC1=O [listing 1 of 2 here]					0.8	Activity [7]: 1.8; Activity [8]: 1.2
NC(=O)[C@@H]1CCCN1C(=O)[C@H](Cc1c[nH]cn1)NC(=O)[C@@H]1CC(=O)N(CC(=O)O)C(=O)N1		0		inactive	0.1	Activity [7]: 0.1
CN1C(=O)C[C@@H](C(=O)N[C@H](Cc2c[nH]cn2)C(=O)O)NC1=O	inactive	0	inactive	inactive		
CN1C(=O)C[C@@H](C(=O)N[C@H](Cc2c[nH]cn2)C(=O)OCc2ccccc2)NC1=O	inactive	0	inactive	inactive		
NC(=O)[C@@H]1CCCN1C(=O)[C@H](Cc1c[nH]cn1)NC(=O)[C@@H]1CC(=O)N(Cc2ccccc2)C(=O)N1 [listing 2 of 2 here]		3				
CN1C(=O)NC(=O)C[C@H]1C(=O)N[C@H](Cc1c[nH]cn1)C(=O)N1CCC[C@@H]1C(N)=O	inactive		inactive	inactive		
CC(C)N1C(=O)C[C@@H](C(=O)N[C@@H](Cc2c[nH]cn2)C(=O)N2CCC[C@H]2C(N)=O)NC1=O [listing 2 of 2 here]		0				
CN1C(=O)C[C@@H](C(=O)N[C@@H](Cc2c[nH]cn2)C(=O)N2CCC[C@@H]2C(N)=O)NC1=O	inactive	0	inactive	inactive		
CCCCN1C(=O)C[C@@H](C(=O)N[C@@H](Cc2c[nH]cn2)C(=O)N2CCC[C@H]2C(N)=O)NC1=O [listing 2 of 2 here]		1				
CCC[C@H](NC(=O)[C@@H]1CC(=O)N(C)C(=O)N1)C(=O)N1CCC[C@@H]1C(N)=O	inactive	0	inactive	inactive		
CN1C(=O)C[C@@H](C(=O)N[C@@H](Cc2c[nH]cn2)C(=O)N2CCC[C@H]2C(N)=O)NC1=O					28.1	Activity [7]: 89.4; Activity [8]: 60.6; Mortality [16]: 0
